Bioassay records deposited in PubChem by Sanford-Burnham Center for Chemical Genomics.
TRAIL sens C8: sensitizes caspase-8 expressing cells to TRAIL; NB7+C8 cells + TRAIL, ATPlite viability luminescence; inhibition (viability loss, TRAIL sensitization), % at 10 µM; hit rate 1% among 360,000; AID 624354;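 active = compounds causing at least 50% loss of cell viability in the single-dose screen, relative to plate controls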
FLuc act counter: affects firefly luciferase, flagging false hits in luciferase stimulation screens; P08659; ATPlite luciferase biochemical, luminescence, 10 min; 0 = ATP-free wells, 1 = DMSO control; activation factor at 10 µM; 200,000 tested, under 10 active; AID 1027;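 active = luciferase activation factor, scaled between plate controls, of at least 2 with compound at 10 µM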
Target sequence (P08659 whole entry, looked up): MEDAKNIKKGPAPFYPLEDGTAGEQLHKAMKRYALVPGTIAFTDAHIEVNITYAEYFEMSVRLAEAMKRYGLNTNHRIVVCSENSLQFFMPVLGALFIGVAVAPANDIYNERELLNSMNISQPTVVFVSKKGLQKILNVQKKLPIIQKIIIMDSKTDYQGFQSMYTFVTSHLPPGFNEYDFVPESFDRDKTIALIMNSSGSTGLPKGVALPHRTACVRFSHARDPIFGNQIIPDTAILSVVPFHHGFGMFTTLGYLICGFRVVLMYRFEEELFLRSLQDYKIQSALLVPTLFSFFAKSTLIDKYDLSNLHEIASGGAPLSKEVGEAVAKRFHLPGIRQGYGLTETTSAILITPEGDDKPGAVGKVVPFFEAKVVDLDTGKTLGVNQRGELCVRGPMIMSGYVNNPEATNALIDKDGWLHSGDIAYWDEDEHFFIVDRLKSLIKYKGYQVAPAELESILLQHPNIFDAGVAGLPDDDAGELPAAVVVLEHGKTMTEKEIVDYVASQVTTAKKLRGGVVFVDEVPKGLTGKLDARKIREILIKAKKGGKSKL
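Material: Luciferase/luciferin reagent mix; Doses: test compounds dosed from 2 mM stocks in 100% DMSO; Schedule: 10 min incubation after luciferase reagent addition, room temperature; Measured by: luminescence from luciferase reaction; Read-out: luminescence gain marking luciferase activators.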
FLuc inh counter: inhibits firefly luciferase, flagging false hits in luciferase inhibition screens; ATPLite firefly luciferase biochemical luminescence, 10 min; inhibition, % at 10 µM; hit rate 1.5% among 200,000;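 active = inhibition above about 50% when tested at 10 µM, limit read from the data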
PPC-1+TRAIL kill: compounds killing PPC-1 cancer cells with TRAIL present (potentiator screen, no TRAIL-free arm). PPC-1 cells + TRAIL, ATPLite viability luminescence. cell killing (% activity), % at 4 µM or 5 µM. hit rate 0.41% among 220,000. AID 1443;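 active = cell killing above 50% in the first pass at 4 µM, then a duplicate retest at 5 µM averaging 50% or more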;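 note: plate controls were cells with TRAIL plus DMSO for no effect and medium-only wells lacking cells for full effect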
Starred values were filed as active, the others as inactive; . = no result given. In the library only some 1.6% were active in any assay of this set; here they are far more common.

SMILES	TRAIL sens C8	FLuc act counter	FLuc inh counter	PPC-1+TRAIL kill
CCOC(=O)c1c(C)nc2c(C)cccn12	7	1	-2	12
CC1CCc2sc(-c3n[nH]c(=S)o3)cc2C1 (centres undefined)	17	0.4	57*	32
CCOc1ncccc1C(=O)OCC(=O)c1cc(OC)c(OC)c(OC)c1	10	.	.	20
COc1ccc(/C=N/Nc2nccnc2Cl)c(OC)c1	3	0.5	52*	16
Cc1ccc2oc(-c3cccc(NC(=O)Cn4cnc5c(=O)n(C)c(=O)n(C)c54)c3)nc2c1	.	0.7	33	29
CNS(=O)(=O)c1cccc(C(=O)OCC(=O)c2cc(C)n(CC3CCCO3)c2C)c1 (centres undefined)	62*	.	.	.
CC(C)c1cc(C(=O)N/N=C/c2ccoc2)cs1	9	.	.	.
Cc1cc(=O)[nH]c(N/N=C/c2sccc2C)n1	-4	0.9	10	9
CCOC(=O)CSc1nc2cc(C)ccc2cc1C#N	53*	1.1	-6	14
CCOC(=O)c1cnc2c(-c3ccc(Cl)cc3)cnn2c1C	51*	0.4	57*	.
CNC(=O)C[C@H]1C(=O)N(c2ccc(OC)cc2)C[C@@H]1C	1	.	.	.
O=C(Oc1c(CN2CCOCC2)cc(Cl)c2cccnc12)c1ccc(F)cc1	55*	1.1	-5	35
COc1ccc(-n2ncc3c(N(C)C4CCCCC4)ncnc32)cc1	85*	.	.	.
Cc1ccc(-c2nc(NC(=O)c3nn(C)cc3[N+](=O)[O-])sc2C)cc1C	95*	1.1	-9	24
CC(=O)N1CCOc2ccc(S(=O)(=O)NC(C)c3ccccc3)cc21 (centres undefined)	-7	.	.	.
CC(C)c1cc(C(=O)N/N=C/c2cccnc2)cs1	40	0.4	64*	11
CCN1CCN(Cc2ccc(NC(=O)Nc3ccccc3)cc2)CC1	36	0.4	64*	36
Cc1ccc(C)c(C(=O)COC(=O)c2cccc(N3C(=O)c4c(C)nc5ccccc5c4C3=O)c2)c1	57*	0.4	60*	65*
COc1ccc2c(c1OC)C(=O)N1c3ccccc3C(=O)N(c3ccccc3F)C21 (centres undefined)	9	1	-2	21
N/C(=N/OC(=O)c1ccccc1Cl)c1nonc1N	6	0.5	52*	9
O=C(Nc1ccc(Cl)c(Cl)c1)c1ccc(Cl)c(Cl)c1	-1	.	.	2
COc1ccc(/C(N)=N/OC(=O)c2cccc([N+](=O)[O-])c2)cc1OC	-7	1.1	-9	42
CN(C)CCSc1nnc(-c2ccccc2)o1	2	1.1	-8	-22
Brc1ccccc1-n1nnc(-c2nccs2)n1	11	0.5	51*	12
O=C1C=CC(=O)c2c(O)c(N3CCN(CCO)CC3)c(Cl)c(O)c21	90*	.	.	.
SMILES	TRAIL sens C8	FLuc act counter	FLuc inh counter	PPC-1+TRAIL kill
OC[C@@H]1CN(CCN2CCOCC2)C[C@H](n2cnc3c(NC4CCCC4)ncnc32)O1	-1	.	.	.
COc1ccccc1CNS(=O)(=O)CCNCc1ccco1	-22	.	.	.
Cc1ccc(C(=O)O/N=C(\N)Cc2cccs2)cc1[N+](=O)[O-]	10	.	.	.
Cc1ccc(S(=O)(=O)N(C)c2ccc(C(=O)Nc3c(C)n(C)n(-c4ccccc4)c3=O)cc2)cc1	-1	1.1	-9	11
Cc1ccc(OCC(=O)N(C)CC(=O)Nc2cccc(F)c2)cc1	-1	.	.	.
Cc1ccccc1NC(=O)CSCc1cc(=O)n2ccsc2n1	6	.	.	.
O=C(N/N=C/c1cccc([N+](=O)[O-])c1)c1cc(-c2ccccc2)nc2ccccc12	21	1.1	-10	24
CCOc1cc(C=NNC(=O)N(c2ccccc2)c2ccccc2)ccc1O	63*	.	.	.
Cc1noc(N)c1C(=O)Nc1ccc(C(C)(C)C)cc1	56*	0.3	67*	30
Cc1cccc(Cn2nnc3c2C(=O)c2ccccc2C3=O)c1	51*	1.1	-8	33
O=C(Nc1nc2ccc(S(=O)(=O)N3CCCCC3)cc2s1)c1cccnc1	-18	1	-4	8
COCC(C)n1c(C)cc(C(=O)COC(=O)c2n[nH]c3ccccc23)c1C (centres undefined)	58*	0.2	76*	8
Cc1nnc(NC(=O)c2nc(S(=O)(=O)Cc3ccccc3)ncc2Cl)s1	83*	.	.	.
CCCOc1cccc(-c2cc(C(=O)NNC(=S)NCC)c3ccccc3n2)c1	39	0.5	48	38
Cc1ccsc1/C=C/c1ccc2cccc(O)c2n1	9	0.8	23	29
CS(=O)(=O)c1ccc(Sc2nc3ccccc3[nH]2)c([N+](=O)[O-])c1	4	1	-1	6
NS(=O)(=O)c1ccc(N=Nc2c(-c3ccccc3)[nH]n(-c3nc(-c4ccccc4)cs3)c2=O)cc1	54*	1.1	-5	15
C#CCOCCOCCOCCNc1nc(N2CCN(C(=O)CCCCCCCCCCNC(=O)Cn3cc(CCCCCN)nn3)CC2)nc(N2CCN(C(=O)CCCCCCCCCCNC(=O)[C@H]([C@@H](C)CC)n3cc(CCCCCN)nn3)CC2)n1	75*	.	.	.
C[C@H]1CN=C(N(C)C)N1CC1CCC(C(C)(C)C)CC1 (some centres undefined)	9	.	.	.
O=C(NCCC1=CCCCC1)c1coc(=O)c(Br)c1	53*	1	-5	10
OCC1OC(n2cnc3c(=S)nc[nH]c32)CC1O (centres undefined)	76*	.	.	.
O=C(Cn1nc([N+](=O)[O-])nc1Br)NC(c1ccccc1)c1ccccc1	5	1	-5	16
CC(C)C(=O)Nc1c(-c2ccccc2)c(=O)c2ccccc2n1C	3	.	.	-12
Nc1cccc2c1C(=O)N(C(=O)/C=C/c1ccc(F)cc1)C2=O	12	0.5	52*	10
O=C(Nc1ccc(NC(=O)C2CC2)nc1)c1ccccn1	40	0.4	62*	2
SMILES	TRAIL sens C8	FLuc act counter	FLuc inh counter	PPC-1+TRAIL kill
COC(=O)c1nc(NC(=S)NC(=O)c2cccs2)sc1C	50*	.	.	.
CCOc1ncccc1C(=O)OCC(=O)c1cc(C)n(Cc2ccco2)c1C	29	0.3	67*	32
CCC/C=C/c1ccc(CN2C(CC(C)C)C(=O)N(Cc3cn(Cc4ccco4)nn3)CCS2(=O)=O)cc1 (centres undefined)	29	.	.	.
C/C(=N\NC(=O)c1ccncc1)c1cccc(NC(=O)c2ccc(C(C)(C)C)cc2)c1	80*	.	.	.
CCCCCCCCn1ccc(=N)cc1	30	.	.	31
Cc1ccc(NC(=O)COC(=O)c2nn(C)c(=O)c3ccccc23)cc1F	-23	.	.	.
Cc1ccccc1CS(=O)(=O)c1ncc(Cl)c(C(=O)Nc2ccc(F)cc2)n1	92*	.	.	.
CN1CCN(S(=O)(=O)c2ccc(NC(=O)Cc3ccc([N+](=O)[O-])cc3)cc2)CC1	-11	.	.	.
C/C(=N\NC(=O)c1cc(O)ccc1O)c1cccc(NC(=O)c2ccc(Cl)cc2)c1	58*	.	.	.
Cc1nn(Cc2c(Cl)cccc2Cl)c(C)c1NC(=O)c1cn(-c2ccccc2)nc1-c1ccccc1	76*	1	-2	30
Cc1ccc2nc(/C=C/c3cccc(F)c3)ccc2c1	25	0.5	52*	23
Cc1nc(SCCC(=O)O)c2cc(-c3ccccc3)sc2n1	63*	.	.	.
COc1cccc(OCc2ccc(Cl)cc2)c1C#N	59*	.	.	31
CCOc1cc(C(=O)N/N=C/c2cn(-c3ccccc3)nc2-c2cc3ccccc3o2)cc(OCC)c1OCC	13	.	.	.
c1nc(SSc2ncnc3nc[nH]c23)c2[nH]cnc2n1	73*	.	.	.
